Test system: MDA-MB-435 + TRAIL, ATPlite cytotoxicity, 24 h
Test: TRAIL sensitizers in resistant cancer line – cell-based, MDA-MB-435, ATPlite luminescence, 24 h, confirmation (AID 1747)
Settings: stronger effect = higher value; for cytotoxicity: compound alone, no TRAIL
Outline: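 Assay system: TRAIL-resistant human MDA-MB-435 cancer cells; Reagent: TRAIL, 30 ng/mL; Doses: compound 1.25–5 µM final; Timing: 24 h cell growth, 4 h compound pretreatment, 24 h TRAIL exposure; Signal: ATPlite luminescence reporting cellular ATP content.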

[1] = compound plus TRAIL, at 1.25 µM

CSc1nc(-c2ccc(C)cc2)nc(C(Cl)Cl)n1
cytotoxicity with TRAIL (at 5 µM): 71% | cytotoxicity (at 5 µM): 0% | cytotoxicity with TRAIL [1]: 43% | cytotoxicity with TRAIL (compound plus TRAIL, at 2.5 µM): 60%

CSc1nc(-c2ccccc2)nc(C(Cl)Cl)n1
cytotoxicity with TRAIL (at 5 µM): 82% | cytotoxicity (at 5 µM): 0% | cytotoxicity with TRAIL [1]: 44% | cytotoxicity with TRAIL (compound plus TRAIL, at 2.5 µM): 58%

CCSc1nc(-c2ccccc2)nc(C(Cl)Cl)n1
cytotoxicity with TRAIL (at 5 µM): 73% | cytotoxicity (at 5 µM): 0% | cytotoxicity with TRAIL [1]: 28% | cytotoxicity with TRAIL (compound plus TRAIL, at 2.5 µM): 45%

From PubChem BioAssay AID1747 (Sanford-Burnham Center for Chemical Genomics, 2009)
